Measured values from paper PMC7111624 (Phytochemistry, 2016).

Assays:
[1] = test system: human erythrocytes; assay: Intracellular K+ uptake in erythrocytes; assay type: cell-based; settings: 90 min
Summary of the method: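 Fresh human blood was spun at 660 g for 10 min at 4 °C. Erythrocytes were washed three times in GNS buffer (50 g/L glucose, 9 g/L NaCl) and made into a 50% suspension. Cells were treated with test compound in isotonic KCl for 90 min at 37 °C, with a positive control ionophore, then stopped on ice. They were washed five times in cold GNS, haemolysed in water overnight, and digested in HNO3/HClO4. K+ was measured by atomic absorption against a KCl calibration curve.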

[2] = test system: GLS; assay: Western blot expression level in U87-MG cells: GLS; assay type: cell-based, human; settings: 10 µM, 48 h (Fig. S83)
Summary of the method: (§1)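 U87-MG cells were treated for 48 h with test compound (5 or 10 μM) or left untreated as control. Protein was extracted and analysed by western blot, with β-actin as internal loading control.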

[3] = test system: PKM2; assay: Western blot expression level in U87-MG cells: PKM2; assay type: cell-based, human; settings: 10 µM, 48 h (Fig. S83)
Summary of the method: as §1

[4] = test system: HK2; assay: Western blot expression level in U87-MG cells: HK2; assay type: cell-based, human; settings: 10 µM, 48 h (Fig. S83)
Summary of the method: as §1

[5] = test system: FASN; assay: Western blot expression level in U87-MG cells: FASN; assay type: cell-based, human; settings: 10 µM, 48 h (Fig. S83)
Summary of the method: as §1

[6] = test system: U87-MG; assay: SRB proliferation assay, U87-MG glioma cells; assay type: cell-based, human; settings: HA vs U87-MG
Summary of the method: (§2)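 Each ratio is the IC50 in normal human astrocytes divided by the IC50 in the glioma line. Glioma IC50 came from an SRB proliferation assay after 72 h of treatment across a concentration series. Doxorubicin was the positive control and untreated cells the negative control. Values are means ± S.D.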

[7] = test system: C6; assay: SRB proliferation assay, C6 glioma cells; assay type: cell-based, rat; settings: HA vs C6
Summary of the method: as §2

[8] = test system: U251 cells; assay: Cell cycle assay; assay type: cell-based, human; settings: U251, 0.8 μM, 12 h
[9] = test system: U251; assay: SRB proliferation assay, U251 glioma cells; assay type: cell-based, human; settings: HA vs U251
Summary of the method: as §2

[10] = test system: U87-MG cells; assay: Cell cycle assay; assay type: cell-based, human; settings: 0.8 μM, 12 h
[11] = test system: human astrocytes (HA); assay: Growth inhibition of normal human astrocytes; assay type: cell-based; settings: Astrocyte, read-out: IC50, human astrocytes (HA)
[12] = test system: SHG-44; assay: SRB proliferation assay, SHG-44 glioma cells; assay type: cell-based, human; settings: HA vs SHG-44
Summary of the method: as §2

Q: How did the “+ % increase of intracellular K+ = (Compound−CON)/CON × 100%” value (shortened to “+ % increase of intracellular K+ =”) ([1]; 0.01 μM) turn out when `CC(C)[C@@H]1NC(=O)[C@H](C)OC(=O)[C@@H](C(C)C)NC(=O)[C@@H](C(C)C)OC(=O)[C@H](C(C)C)NC(=O)[C@H](C)OC(=O)[C@@H](C(C)C)NC(=O)[C@@H](C(C)C)OC(=O)[C@H](C(C)C)NC(=O)[C@H](C)OC(=O)[C@@H](C(C)C)NC(=O)[C@@H](C(C)C)OC1=O` [Compound 1, valinomycin] was run?
A: 19.06%

Q: What about the “K+ (intracellular, erythrocytes)” value ([1]; 0.01 μM) of the same molecule?
A: 3.81 ± 0.01 mg/mL

Q: What about the “+ % increase of intracellular K+ =” value ([1]; 0.05 μM) of the same molecule?
A: 83.43%

Q: And the “K+ (intracellular, erythrocytes)” value ([1]; 0.05 μM)?
A: 5.87 ± 0.00 mg/mL

Q: And the “+ % increase of intracellular K+ =” value ([1]; 0.1 μM)?
A: 75.63%

Q: What about the “K+ (intracellular, erythrocytes)” value ([1]; 0.1 μM) of the same molecule?
A: 5.62 ± 0.01 mg/mL

Q: What about the “expression level of GLS” value [2] of the same molecule?
A: remarkably reduced expression levels

Q: And the “expression level of PKM2” value [3]?
A: little effect on the downregulation

Q: And the “expression level of HK2” value [4]?
A: remarkably reduced expression levels

Q: What about the “expression level of FANS” value [5] of the same molecule?
A: remarkably reduced expression levels

Q: With `COc1cccc2c1C(=O)c1c(O)c3c(c(O)c1C2=O)C[C@@](O)(C(=O)CO)C[C@@H]3O[C@H]1C[C@H](N)[C@H](O)[C@H](C)O1` [Doxorubicin (DOX), Doxorubicin] as the molecule, how does the “Ratios of IC50HA/IC50GC, U87-MG” value [6] read?
A: 22

Q: And the “Ratios of IC50HA/IC50GC, C6” value [7]?
A: 17

Q: And the “G0/G1, percentage of cells” value [8]?
A: 71.45%

Q: What about the “G2/GM, percentage of cells” value [8] of the same molecule?
A: 13.04%

Q: And the “S, percentage of cells” value [8]?
A: 15.51%

Q: And the “Compound(G0/G1)−CON(G0/G1)” value ([8]; increase vs control)?
A: 26.97%

Q: What about the “Ratios of IC50HA/IC50GC, U251” value [9] of the same molecule?
A: 3

Q: What about the “G0/G1, percentage of cells” value [10] of the same molecule?
A: 90.65%

Q: What about the “G2/GM, percentage of cells” value [10] of the same molecule?
A: 3.83%

Q: And the “S, percentage of cells” value [10]?
A: 5.52%

Q: What about the “Compound(G0/G1)−CON(G0/G1)” value ([10]; increase vs control) of the same molecule?
A: 49.69%

Q: And the IC50 [11]?
A: 8.7 ± 1.2 µM

Q: What about the “Ratios of IC50HA/IC50GC, SHG-44” value [12] of the same molecule?
A: 5
